Measurements as given in ChEMBL document CHEMBL4038330, “Discovery of Potent Orally Active Protease-Activated Receptor 1 (PAR1) Antagonists Based on Andrographolide” (J Med Chem, 2017).

How the values were obtained:
Rattus norvegicus [1] = test: Toxicity in Wistar rat assessed as body weight at 5 mg/kg, po measured up to 24 hrs post dose; assay type: organism-based; settings: in vivo
Plasma [2] = test: Drug metabolism in Wistar rat plasma assessed as [M2-2H] metabolite formation at 5 mg/kg, po administered as single dose measured at 3 hrs post dose by LC-HRMS analysis; assay type: ADME, organism-based; settings: in vivo
Method in brief: (§1)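 Rats dosed orally at 10 mg/kg or 5 mg/kg. Plasma taken at 3.0 h after dosing. Parent and metabolites detected by extracted ion chromatograms.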

Plasma [3] = test: Drug metabolism in Wistar rat plasma assessed as [M2+O] metabolite formation at 5 mg/kg, po administered as single dose measured at 3 hrs post dose by LC-HRMS analysis; assay type: ADME, organism-based; settings: in vivo; method in brief: as §1
[4] = system: collagen-stimulated platelet aggregation; test: Toxicity in guinea pig assessed as inhibition of collagen-stimulated platelet aggregation at 10 mg/kg, po pretreated for 2 hrs followed by collagen stimulation measured after 5 mins; assay type: organism-based, Cavia porcellus; settings: in vivo
[5] = system: collagen-stimulated platelet aggregation; test: Toxicity in guinea pig assessed as inhibition of collagen-stimulated platelet aggregation at 30 mg/kg, po pretreated for 2 hrs followed by collagen stimulation measured after 5 mins; assay type: organism-based, Cavia porcellus; settings: in vivo
Rattus norvegicus [6] = test: AUMC (0 to infinity) in Wistar rat at 1 mg/kg, iv administered as bolus dose measured up to 24 hrs post dose by HPLC-MS/MS analysis; assay type: ADME, organism-based; settings: in vivo
Method in brief: (§2)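 Male Wistar rats, n = 6 per group, given 1 mg/kg intravenously or 5 mg/kg intragastrically. Blood concentrations followed over 24 h. Non-compartmental analysis; values as median ± SD. Bioavailability from oral versus intravenous exposure.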

Rattus norvegicus [7] = test: VRT (0 to infinity) in Wistar rat at 1 mg/kg, iv administered as bolus dose measured up to 24 hrs post dose by HPLC-MS/MS analysis; assay type: ADME, organism-based; settings: in vivo
[8] = Apparent terminal half life in Wistar rat at 5 mg/kg, po measured up to 24 hrs post dose by HPLC-MS/MS analysis; assay type: ADME, organism-based; settings: in vivo, read-out: betat1/2(app) (converted); method in brief: as §2
[9] = Cmax in Wistar rat at 5 mg/kg, po measured up to 24 hrs post dose by HPLC-MS/MS analysis; assay type: ADME, organism-based; design: dose 5 mg/kg, route oral; settings: in vivo; method in brief: as §2
[10] = Oral bioavailability in Wistar rat at 5 mg/kg measured up to 24 hrs post dose by HPLC-MS/MS analysis; assay type: ADME, organism-based; settings: in vivo; method in brief: as §2
Plasma [11] = test: Stability in Wistar rat assessed as parent compound level in plasma at 5 mg/kg, po administered as single dose measured at 3 hrs post dose by LC-HRMS analysis; assay type: ADME, organism-based; settings: in vivo; method in brief: as §1

Drug metabolism (Plasma [2]): Metabolite_Detected
Drug metabolism (Plasma [3]): Metabolite_Detected
AUMC (Rattus norvegicus [6]): 1135 ng·h/mL
VRT (Rattus norvegicus [7]): 7.6 ha2
half-life [8]: 3.1 h
Cmax [9]: 229 ng/mL
bioavailability [10]: 52.5%
Stability (Plasma [11]): Stable
Structure (SMILES): CC1CC[C@@H]2C(C)(C)[C@H](O)CC[C@@]2(C)[C@@H]1/C=C/c1ccc(-c2cccc(F)c2)cn1 (single isomer, unassigned)
Activity (Rattus norvegicus [1]): 224 g
inhibition at 5 min [4]: 5.5%
inhibition at 5 min [5]: 6.8%
